Results on seven compounds are retold here after ChEMBL document CHEMBL1148118, “Immunomodulatory proanthocyanidins from Ecdysanthera utilis” (J Nat Prod, 2002).

Holding throughout (format): functional, cell-based
Assay [1] deals with PBMC. Briefly: Inhibition of PHA-stimulated human PBMC proliferation assessed as [3H]thymidine uptake after 3 days by scintillation counting. In short, it runs like this:
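Ficoll-Hypaque-isolated human PBMC at 2 × 10^6 cells/mL in RPMI-1640 with 2% FCS, 100 µL/well, with or without 5 µg/mL PHA plus test compound. Incubated 3 days at 37 °C in 5% CO2. 3H-thymidine (1 µCi/well) was then added for 16 h, and cells were harvested onto glass-fiber filters for scintillation counting. % inhibition = (control CPM − treated CPM)/control CPM × 100. DMSO 0.1% vehicle.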

The subject of assay [2] is PBMC. Briefly: Immunomodulatory activity in PHA-stimulated human PBMC assessed as inhibition of IL2 production after 3 days by enzyme immuno assay. In short, it runs like this: (§1)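 Human PBMC isolated by Ficoll-Hypaque density gradient, resuspended in RPMI-1640 with 2% FCS and penicillin/streptomycin. 2 × 10^5 cells/well cultured with PHA (5 µg/mL) plus 0, 6, 12.5, 25, 50 or 100 µM compound for 3 days. IL-2 and IFN-γ measured in the supernatants by EIA. Each point is the mean of three independent experiments.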

The subject of assay [3] is PBMC. Nature of the assay: Immunomodulatory activity in PHA-stimulated human PBMC assessed as inhibition of IFN-gamma production after 3 days by enzyme immuno assay. In short, it runs like this: as §1

Calls of active or inactive are those of the source. The rule behind the calls is not given here.

For orientation: IC50 means the concentration at which inhibition is half-maximal. On to `Oc1cc(O)c2c(c1)O[C@@]1(c3ccc(O)c(O)c3)Oc3cc(O)c4c(c3[C@@H]2[C@H]1O)O[C@H](c1ccc(O)c(O)c1)[C@@H](O)C4` [PROANTHOCYANIDIN A1], for which the IC50 in assay [1] came to 30.6 µM; in assay [2] (72 h) it was 25 µM; in assay [3] (72 h), 5.1 µM. In addition, the Activity entry in assay [2] and in assay [3] was “Dose-dependent effect” in each case.

Regarding `Oc1cc(O)c2c(c1)O[C@H](c1ccc(O)c(O)c1)[C@H](O)[C@H]2c1c(O)cc(O)c2c1O[C@@]1(c3ccc(O)c(O)c3)Oc3cc(O)c4c(c3[C@@H]2[C@H]1O)O[C@H](c1ccc(O)c(O)c1)[C@H](O)[C@@H]4c1c(O)cc(O)c2c1O[C@H](c1ccc(O)c(O)c1)[C@H](O)C2`, in assay [1], the result was inactive.

For the compound `Oc1cc(O)c2c(c1)O[C@@]1(c3ccc(O)c(O)c3)Oc3cc(O)c4c(c3[C@@H]2[C@H]1O)O[C@H](c1ccc(O)c(O)c1)[C@H](O)[C@@H]4c1c(O)cc(O)c2c1O[C@H](c1ccc(O)c(O)c1)[C@H](O)C2`, the outcome in assay [1] was inactive.

`Oc1cc(O)c2c(c1)O[C@@]1(c3ccc(O)c(O)c3)Oc3cc(O)c4c(c3[C@@H]2[C@H]1O)O[C@H](c1ccc(O)c(O)c1)[C@H](O)C4`: in assay [1], the result was inactive.

For `Oc1cc(O)c2c(c1)O[C@H](c1ccc(O)c(O)c1)[C@H](O)[C@H]2c1c(O)cc(O)c2c1O[C@H](c1ccc(O)c(O)c1)[C@H](O)C2`, the outcome in assay [1] was inactive.

On to `Oc1cc(O)c2c(c1)O[C@@]1(c3ccc(O)c(O)c3)Oc3cc(O)c4c(c3[C@@H]2[C@H]1O)O[C@@]1(c2ccc(O)c(O)c2)Oc2cc(O)c3c(c2[C@@H]4[C@@H]1O)O[C@H](c1ccc(O)c(O)c1)[C@H](O)C3`, for which the result in assay [1] was inactive.

Regarding `Oc1cc(O)c2c(c1)O[C@H](c1ccc(O)c(O)c1)[C@H](O)C2`, the outcome in assay [1] was inactive.
